Experimental data reported in ChEMBL document CHEMBL1821702, “8,8-Dimethyldihydroberberine with improved bioavailability and oral efficacy on obese and diabetic mouse models” (Bioorg Med Chem, 2010).

Legend:
[1] = tested on: L6; assay: Cytotoxicity against rat L6 cells upto 40 uM after 24 hrs by MTT assay; format: cell-based; conditions: l6, 24 h
In short: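 Differentiated L6 myoblasts were exposed to a concentration range of compounds for 24 h at 37 °C. MTT (5 mg/mL) was added for 3 h, formazan was dissolved in DMSO, and absorbance was read at 550 nm against 690 nm reference. Mean of three independent experiments ± SE.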

[2] = tested on: L6; assay: Increase in glucose uptake in rat differentiated L6 myotubes after 1 hr relative to untreated control; format: functional
In short: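 Fully differentiated L6 myotubes were serum-starved 2 h, then treated with compound for 15 min to 2 h (dose series at 1 h). Glucose uptake was measured relative to DMSO control. Mean of three independent experiments ± SE.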

SMILES: CCCC1(CCC)c2c(ccc(OC)c2OC)CC2=[N+]1CCc1cc3c(cc12)OCO3.[Cl-] [8,8-Dipropyldihydroberberine]
- Activity [1]: Non-toxic
- Activity [2]: 62%
